Data: ChEMBL document CHEMBL1132235, “Thioamides: synthesis, stability, and immunological activities of thioanalogues of Imreg. Preparation of new thioacylating agents using fluorobenzimidazolone derivatives” (1999)

Columns and labels:
Mus musculus [1] = test: In vivo functional activity against spleen Immunophenotyping in mice at 125 mg/kg dose using CD4+CD45+ as cell subset
Method in brief: (§1)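 Female C57BL/6 mice, 6–8 weeks old, groups of seven, dosed i.p. once daily for four consecutive days (0, 50, 100 or 125 mg/kg) and sacrificed on day 5. Blood and spleen cells were lysed in ACK buffer (pH 7.3, 5 min), washed in PBS and stained 45 min on ice with FITC/PE surface-marker antibodies. Cells were fixed in 1% paraformaldehyde and read by flow cytometry. Values are relative subset percentages, compared by unpaired t test.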

Mus musculus [2] = test: In vivo functional activity against spleen Immunophenotyping in mice at 50 mg/kg dose using CD8+CD45+ as cell subset; method in brief: as §1
Mus musculus [3] = test: In vivo functional activity against spleen Immunophenotyping in mice at 125 mg/kg dose using LY5+ as cell subset; method in brief: as §1
Mus musculus [4] = test: In vivo functional activity against Blood Immunophenotyping in mice at 0 mg/kg dose using NK+ as cell subset; method in brief: as §1
Mus musculus [5] = test: In vivo functional activity against spleen Immunophenotyping in mice at 100 mg/kg dose using NK+CD3+ as cell subset; method in brief: as §1
Mus musculus [6] = test: In vivo functional activity against spleen Immunophenotyping in mice at 100 mg/kg dose using CD4+CD45+ as cell subset; method in brief: as §1
Mus musculus [7] = test: In vivo functional activity against spleen Immunophenotyping in mice at 0 mg/kg dose using CD4+CD45+ as cell subset; method in brief: as §1
Mus musculus [8] = test: In vivo functional activity against spleen Immunophenotyping in mice at 100 mg/kg dose using LY5+ as cell subset; method in brief: as §1
Mus musculus [9] = test: In vivo functional activity against spleen Immunophenotyping in mice at 125 mg/kg dose using NK+CD3+ as cell subset; method in brief: as §1
Mus musculus [10] = test: In vivo functional activity against spleen Immunophenotyping in mice at 125 mg/kg dose using TCR+ as cell subset; method in brief: as §1
Mus musculus [11] = test: In vivo functional activity against spleen Immunophenotyping in mice at 0 mg/kg dose using CD8+CD45+ as cell subset; method in brief: as §1
Mus musculus [12] = test: In vivo functional activity against spleen Immunophenotyping in mice at 0 mg/kg dose using TCR+ as cell subset; method in brief: as §1
Mus musculus [13] = test: In vivo functional activity against Blood Immunophenotyping in mice at 50 mg/kg dose using NK+ as cell subset; method in brief: as §1
Mus musculus [14] = test: In vivo functional activity against spleen Immunophenotyping in mice at 50 mg/kg dose using CD4+CD45+ as cell subset; method in brief: as §1
Mus musculus [15] = test: In vivo functional activity against spleen Immunophenotyping in mice at 0 mg/kg dose using LY5+ as cell subset; method in brief: as §1
Mus musculus [16] = test: In vivo functional activity against Blood Immunophenotyping in mice at 100 mg/kg dose using CD4+CD45+ as cell subset (value in parentheses indicate P value); method in brief: as §1
Mus musculus [17] = test: In vivo functional activity against Blood Immunophenotyping in mice at 50 mg/kg dose using CD4+CD45+ as cell subset; method in brief: as §1
Mus musculus [18] = test: In vivo functional activity against Blood Immunophenotyping in mice at 125 mg/kg dose using NK+ as cell subset; method in brief: as §1
Mus musculus [19] = test: In vivo functional activity against Blood Immunophenotyping in mice at 125 mg/kg dose using CD4+CD45+ as cell subset; method in brief: as §1
Mus musculus [20] = test: In vivo functional activity against spleen Immunophenotyping in mice at 50 mg/kg dose using TCR+ as cell subset; method in brief: as §1
Mus musculus [21] = test: In vivo functional activity against spleen Immunophenotyping in mice at 50 mg/kg dose using NK+CD3+ as cell subset; method in brief: as §1
Mus musculus [22] = test: In vivo functional activity against spleen Immunophenotyping in mice at 100 mg/kg dose using CD8+CD45+ as cell subset; method in brief: as §1
Mus musculus [23] = test: In vivo functional activity against spleen Immunophenotyping in mice at 0 mg/kg dose using NK+CD3+ as cell subset; method in brief: as §1
Mus musculus [24] = test: In vivo functional activity against spleen Immunophenotyping in mice at 50 mg/kg dose using LY5+ as cell subset; method in brief: as §1
Mus musculus [25] = test: In vivo functional activity against Blood Immunophenotyping in mice at 0 mg/kg dose using CD4+CD45+ as cell subset; method in brief: as §1
Mus musculus [26] = test: In vivo functional activity against spleen Immunophenotyping in mice at 125 mg/kg dose using CD8+CD45+ as cell subset; method in brief: as §1
Mus musculus [27] = test: In vivo functional activity against spleen Immunophenotyping in mice at 100 mg/kg dose using TCR+ as cell subset; method in brief: as §1
Mus musculus [28] = test: In vivo functional activity against Blood Immunophenotyping in mice at 100 mg/kg dose using NK+ as cell subset; method in brief: as §1

N[C@@H](Cc1ccc(O)cc1)/C(S)=N/CC(=O)NCC(=O)O
Activity (Mus musculus [1]): 31.93 | Activity (Mus musculus [2]): 5.77 | Activity (Mus musculus [3]): 50.71 | Activity (Mus musculus [4]): 8 | Activity (Mus musculus [5]): 2.99 | Activity (Mus musculus [6]): 34.63 | Activity (Mus musculus [7]): 41.73 | Activity (Mus musculus [8]): 40.79 | Activity (Mus musculus [9]): 3.37 | Activity (Mus musculus [10]): 43.59 | Activity (Mus musculus [11]): 4.97 | Activity (Mus musculus [12]): 58.54 | Activity (Mus musculus [13]): 6.37 | Activity (Mus musculus [14]): 43.1 | Activity (Mus musculus [15]): 38.03 | Activity (Mus musculus [16]): 22.9 | Activity (Mus musculus [17]): 23.94 | Activity (Mus musculus [18]): 6.29 | Activity (Mus musculus [19]): 28.89 | Activity (Mus musculus [20]): 59.07 | Activity (Mus musculus [21]): 2.7 | Activity (Mus musculus [22]): 6.93 | Activity (Mus musculus [23]): 2.37 | Activity (Mus musculus [24]): 38.56 | Activity (Mus musculus [25]): 22.56 | Activity (Mus musculus [26]): 5.46 | Activity (Mus musculus [27]): 52.63 | Activity (Mus musculus [28]): 5.84
